Columns and labels:
MMP-2 = MMP-2 (Homo sapiens, UniProt P08253); assay: In vitro MMP-2 inhibition, colorimetric kit; type: biochemical; conditions: read-out: MMP-2 IC50
MMP-9 = MMP-9 (Homo sapiens, UniProt P14780); assay: In vitro MMP-9 inhibition, colorimetric kit; type: biochemical
Wi-38 cells = assay: MTT cytotoxicity on normal human fibroblasts; type: cell-based
In short: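 Normal human lung fibroblasts (Wi-38) were exposed to free s-triazine dendrimers and their conjugates, and viability was read by MTT assay. Safety was expressed as EC100 in μM, the concentration giving 100% growth of normal cells, as mean ± SEM of three measurements. Groups were compared by one-way ANOVA with Tukey's test at p < 0.05.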

MCF-7 cells [1] = assay: MTT cytotoxicity on breast cancer cells; type: cell-based, human
In short: (§1)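 Test compounds (free s-triazine dendrimers and their quercetin, lactobionic acid and PEG conjugates) were screened by MTT assay against MCF-7 breast and HepG-2 hepatocellular carcinoma cells. IC50 values are reported in μM as mean ± SEM of three measurements. Differences were tested by one-way ANOVA with Tukey's test, with p < 0.05 taken as significant. SI was tabulated against Wi-38 values.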

HepG-2 cells [2] = assay: MTT cytotoxicity on hepatocellular carcinoma cells; type: cell-based, human
In short: as §1

MCF-7 cells [3] = assay: Flow cytometric annexin V/PI analysis of apoptosis; type: cell-based, human; conditions: MCF-7, 72 h, mean ± SEM
HepG-2 cells [4] = assay: Flow cytometric annexin V/PI analysis of apoptosis; type: cell-based, human; conditions: HepG-2, 72 h, mean ± SEM
VEGF [5] = assay: VEGF gene expression by quantitative real-time PCR; type: cell-based, human; conditions: MCF-7, compared to untreated cells, mean ± SEM
VEGF [6] = assay: VEGF gene expression by quantitative real-time PCR; type: cell-based, human; conditions: HepG-2, compared to untreated cells, mean ± SEM
[7] = selectivity index versus normal Wi-38 cells

Chain of MMP-9 (P14780 94-707): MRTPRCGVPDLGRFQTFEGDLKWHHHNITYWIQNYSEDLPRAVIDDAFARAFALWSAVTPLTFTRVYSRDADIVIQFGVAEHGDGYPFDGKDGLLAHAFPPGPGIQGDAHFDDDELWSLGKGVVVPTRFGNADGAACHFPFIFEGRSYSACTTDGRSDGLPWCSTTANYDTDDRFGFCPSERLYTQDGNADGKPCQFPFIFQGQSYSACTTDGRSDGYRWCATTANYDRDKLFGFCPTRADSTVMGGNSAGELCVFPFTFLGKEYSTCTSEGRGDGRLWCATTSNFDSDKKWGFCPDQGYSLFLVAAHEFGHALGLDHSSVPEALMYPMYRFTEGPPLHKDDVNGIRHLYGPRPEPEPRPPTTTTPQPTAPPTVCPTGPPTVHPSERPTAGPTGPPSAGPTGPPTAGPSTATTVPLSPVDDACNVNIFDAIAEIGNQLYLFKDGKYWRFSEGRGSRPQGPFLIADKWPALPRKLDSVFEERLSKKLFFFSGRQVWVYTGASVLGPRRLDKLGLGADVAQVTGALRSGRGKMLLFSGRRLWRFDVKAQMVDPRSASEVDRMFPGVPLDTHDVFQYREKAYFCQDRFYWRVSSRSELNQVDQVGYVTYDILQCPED
Chain of MMP-2 (P08253 110-446 limits assumed): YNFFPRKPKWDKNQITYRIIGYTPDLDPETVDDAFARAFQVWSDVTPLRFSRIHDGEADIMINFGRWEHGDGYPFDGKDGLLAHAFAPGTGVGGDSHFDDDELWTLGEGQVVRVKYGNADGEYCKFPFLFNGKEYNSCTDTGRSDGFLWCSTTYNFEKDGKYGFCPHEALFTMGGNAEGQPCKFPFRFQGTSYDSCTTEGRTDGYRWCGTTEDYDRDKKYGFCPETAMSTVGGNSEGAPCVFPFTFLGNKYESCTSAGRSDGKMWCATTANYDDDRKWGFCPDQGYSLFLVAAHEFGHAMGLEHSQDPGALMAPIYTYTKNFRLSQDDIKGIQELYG

SMILES	IC50 (MMP-2)	MMP-2/MMP-9 selectivity (MMP-9; SI = IC50 (MMP-2)/IC50 (MMP-9), text: folds)	IC50 (MMP-9; read-out: MMP-9 IC50)	IC50 (Wi-38 cells; Homo sapiens, WI-38, read-out: Wi-38 IC50)	EC100 (Wi-38 cells; effective safe concentration at 100% cell viability, Wi-38, 72 h, mean ± SEM)	IC50 (MCF-7 cells [1]; Homo sapiens, MCF7, 72 h, read-out: MCF-7 IC50)	MCF-7 SI (MCF-7 cells [1]; [7])	selectivity index (SI) (MCF-7 cells [1]; stated for MCF-7 and HepG-2 together, versus Wi-38)	IC50 (HepG-2 cells [2]; Homo sapiens, HepG2, 72 h, read-out: HepG-2 IC50)	HepG-2 SI (HepG-2 cells [2]; [7])	Total % of the apoptotic population (MCF-7 cells [3])	Total % of the apoptotic population (HepG-2 cells [4])	VEGF relative fold change (VEGF [5])	VEGF relative fold change (VEGF [6])
COc1ccc(S(=O)(=O)N(CC(=O)NO)CC(C)C)cc1 [NNGH, N-isobutyl-N-(4-methoxyphenylsulfonyl)glycyl hydroxamic acid]	0.299 µM	1.08	0.277 µM											
O=c1c(O)c(-c2ccc(O)c(O)c2)oc2cc(O)cc(O)c12 [Qur, quercetin]				294 ± 12.6 µM	70.57 ± 0.950 µM	35.3 ± 0.475 µM	8.339	~8.5	34.32 ± 0.128 µM	8.573	47.00 ± 1.83 %	24.20 ± 0.895 %	0.683 ± 0.029	0.708 ± 0.012
